# In publication PMC7253076 (Cell chemical biology, 2019):
# “And” between values parts separate entries of the source, which are not always exact repeats. Equal values may be shown once.
# Tests used:
# HGK [1] = target: HGK (Homo sapiens, UniProt O95819); test: Cell-free radiolabeled ATP kinase assay; format: biochemical
# How it was run: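 Recombinant HGK and substrate with test compound in radiometric HotSpot assay at 25°C: ATP plus 33P-ATP at 10 μM final, 120 min, then spotted on P81 filter paper and washed. IC50 from 10 concentrations, 0.0002–0.1 μM in 2-fold steps. Otherwise single concentrations were used; the 371-kinase panel was run at 0.1 μM. Activity is % remaining versus DMSO alone.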
# [2] = tested on: human stem-cell-derived motor neurons carrying the ALS-causing SOD1^A4V mutation; test: Motor neuron CPA survival assay, SOD1^A4V ALS motor neurons
# MLK3 = MLK3 (Homo sapiens, UniProt Q16584); test: Cell-free radiolabeled ATP kinase assay; format: biochemical; settings: for activity at MLK3: single concentration, cell-free
# MLK3, sequence (Q16584 whole entry): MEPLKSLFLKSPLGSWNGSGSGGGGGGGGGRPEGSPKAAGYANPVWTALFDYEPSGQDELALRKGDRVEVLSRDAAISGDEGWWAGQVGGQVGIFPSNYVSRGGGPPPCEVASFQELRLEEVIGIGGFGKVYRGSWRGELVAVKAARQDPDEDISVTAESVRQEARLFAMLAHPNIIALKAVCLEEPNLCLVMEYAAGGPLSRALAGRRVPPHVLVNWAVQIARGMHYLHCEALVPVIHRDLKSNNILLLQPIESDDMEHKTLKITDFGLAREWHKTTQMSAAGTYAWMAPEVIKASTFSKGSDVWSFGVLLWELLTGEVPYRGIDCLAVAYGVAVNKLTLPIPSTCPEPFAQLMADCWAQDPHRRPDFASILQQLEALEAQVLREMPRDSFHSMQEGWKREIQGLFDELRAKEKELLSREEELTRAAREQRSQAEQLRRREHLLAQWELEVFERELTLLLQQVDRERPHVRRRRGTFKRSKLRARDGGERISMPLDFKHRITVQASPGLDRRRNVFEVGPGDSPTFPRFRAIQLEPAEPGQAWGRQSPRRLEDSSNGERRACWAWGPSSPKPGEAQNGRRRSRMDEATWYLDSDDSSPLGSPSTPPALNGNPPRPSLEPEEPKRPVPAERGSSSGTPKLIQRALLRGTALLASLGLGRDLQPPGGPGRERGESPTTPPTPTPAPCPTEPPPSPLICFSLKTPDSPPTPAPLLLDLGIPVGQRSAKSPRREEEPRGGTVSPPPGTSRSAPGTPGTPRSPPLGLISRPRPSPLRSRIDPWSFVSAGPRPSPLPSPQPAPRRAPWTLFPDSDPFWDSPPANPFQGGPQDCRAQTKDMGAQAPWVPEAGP
# [3] = tested on: TNFα release in LPS-stimulated mouse N9 microglial cells; test: TNFα ELISA in LPS-stimulated N9 microglia; format: cell-based; settings: for EC50: Mus musculus, N9, 24 h, read-out: EC50 for decrease of TNFα secretion
# How it was run: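 N9 mouse microglia were plated at 8000 cells/well on gelatin in DMEM/10% FBS. At 24 h, cells were treated with LPS (E. coli O111:B4) plus test compound at stated concentrations. 24 h later, medium TNFα was measured by ELISA (A450, 540 nm correction). Viability of remaining cells was checked by AlamarBlue, 4 h at 37°C. n = 2 wells; means ± SEM.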
# MLK1 = MLK1 (Homo sapiens, UniProt P80192); test: Cell-free radiolabeled ATP kinase assay; format: biochemical; settings: single concentration
# MLK1, sequence (P80192 whole entry): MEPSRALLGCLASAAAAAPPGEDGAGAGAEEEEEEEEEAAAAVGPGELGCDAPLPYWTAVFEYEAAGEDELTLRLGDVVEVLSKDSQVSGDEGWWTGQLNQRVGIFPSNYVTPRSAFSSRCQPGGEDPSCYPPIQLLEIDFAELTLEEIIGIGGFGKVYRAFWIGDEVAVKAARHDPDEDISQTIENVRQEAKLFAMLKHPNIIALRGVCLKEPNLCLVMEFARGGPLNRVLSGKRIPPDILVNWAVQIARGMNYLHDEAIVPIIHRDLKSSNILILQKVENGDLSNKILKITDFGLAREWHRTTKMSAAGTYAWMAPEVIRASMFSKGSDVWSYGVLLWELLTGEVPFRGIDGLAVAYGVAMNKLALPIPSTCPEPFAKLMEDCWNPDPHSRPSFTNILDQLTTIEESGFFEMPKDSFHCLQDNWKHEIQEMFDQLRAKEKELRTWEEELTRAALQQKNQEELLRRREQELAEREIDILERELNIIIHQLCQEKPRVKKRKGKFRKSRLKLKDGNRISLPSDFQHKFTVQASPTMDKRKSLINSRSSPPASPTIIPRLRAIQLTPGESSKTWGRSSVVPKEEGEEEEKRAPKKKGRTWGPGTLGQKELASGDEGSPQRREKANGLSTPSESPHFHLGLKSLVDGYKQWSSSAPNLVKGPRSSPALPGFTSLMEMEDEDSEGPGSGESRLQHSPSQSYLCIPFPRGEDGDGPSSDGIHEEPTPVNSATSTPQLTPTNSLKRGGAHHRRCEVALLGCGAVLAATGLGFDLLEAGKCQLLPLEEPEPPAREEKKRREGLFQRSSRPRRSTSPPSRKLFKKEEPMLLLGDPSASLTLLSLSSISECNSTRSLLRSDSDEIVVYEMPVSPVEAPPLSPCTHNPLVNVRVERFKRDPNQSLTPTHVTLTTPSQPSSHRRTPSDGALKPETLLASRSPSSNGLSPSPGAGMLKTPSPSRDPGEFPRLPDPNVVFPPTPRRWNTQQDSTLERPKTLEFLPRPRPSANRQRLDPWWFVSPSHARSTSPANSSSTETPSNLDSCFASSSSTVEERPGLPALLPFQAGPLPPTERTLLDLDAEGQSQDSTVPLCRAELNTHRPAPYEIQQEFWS
# How it was run: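 MLK1 radiometric HotSpot assay: recombinant kinase and substrate at 25°C with ATP plus 33P-ATP at 10 μM final, 120 min, spotted on P81 paper and washed. Single-dose panel run at 0.1 μM; IC50 series for MLK1 spanned 0.002–1 μM in 2-fold steps. Read-out is % remaining activity versus DMSO.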
# [4] = tested on: kinases assayed in cell-free conditions; test: Kinase selectivity score from published cell-free panels; format: biochemical
# [5] = tested on: motor neurons differentiated from human induced pluripotent stem cells derived from a healthy patient; test: Motor neuron CPA survival assay, healthy-patient iPSC-derived motor neurons; format: cell-based; settings: CPA-treated healthy human motor neurons, 72 h
# [6] = In vivo pharmacokinetics, IP injection or oral gavage; set-up: species or system mouse; settings: for Brain AUC / Brain mean Cmax / Kp at 3 h / Cmax: mouse; for Brain AUC / Brain mean Cmax: ± SEM; for Kp at 3 h / Cmax: male, B6SJLF1/J; for Kp at 3 h: brain and plasma; for Cmax: plasma
# How it was run: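 Dosing solution: DMSO stock diluted to 2 mg/mL in 40% PEG-400 plus 55% of a 20% hydroxypropyl-β-cyclodextrin solution. Given at 10 mg/kg IP or by oral gavage to 8-week-old male wild-type B6SJLF1/J mice, n = 3 per route per time point. At 15 min, 3, 8 or 24 h: trunk blood (EDTA 50 mM final, plasma) and fresh brain taken. Analysed by LC-MS against calibration curves; means ± SEM.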
# JNK pathway = test: Western blots of JNK pathway in CPA-treated motor neurons; format: cell-based, mouse; settings: western blot
# How it was run: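 Day-6 embryoid bodies from mouse ES cells (HB9::GFP reporter, human SOD1 transgene; RA 1 μM + SAG 0.5 μM) were given CPA 10 μM plus test compound 0.5 μM for 4 h, then lysed in HEPES/Triton/SDS buffer. Immunoblots used phospho-JNK (Thr183/Tyr185), phospho-c-Jun (Ser63), phospho-MKK4 (Ser257), total proteins and cleaved caspase 3 at 1:1000, with GAPDH at 1:3000. Signals normalised to GAPDH, phospho to total, and expressed as % of CPA; n = 2 differentiations; unpaired two-tailed t-tests.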
# [7] = tested on: CPA-treated motor neurons; test: CPA-treated motor neurons, PKC/ABL inhibitors; format: cell-based; settings: data not shown
# [8] = tested on: HIV-mediated microgliosis in the brain; settings: mice, ref Marker et al. (2013), cited from earlier work
# HGK [9] = settings: 1 μM; ref Goodfellow et al., 2013; cited from earlier work
# [10] = ref Goodfellow et al. (2013); cited from earlier work
# SOD1^G93A mutant rats = settings: late-stage SOD1^G93A mutant rats; ref Trias et al., 2016; cited from earlier work
# [11] = ref Tang et al., 2012; cited from earlier work
# [12] = tested on: mouse stem cell-derived motor neurons; settings: CPA-treated; ref Thams et al., 2019; cited from earlier work
# [13] = CPA-treated SOD1^A4V motor neurons
# [14] = CPA 10 μM + compound 0.5 μM, 4 h
# HGK (Homo sapiens, UniProt O95819), sequence (O95819 whole entry): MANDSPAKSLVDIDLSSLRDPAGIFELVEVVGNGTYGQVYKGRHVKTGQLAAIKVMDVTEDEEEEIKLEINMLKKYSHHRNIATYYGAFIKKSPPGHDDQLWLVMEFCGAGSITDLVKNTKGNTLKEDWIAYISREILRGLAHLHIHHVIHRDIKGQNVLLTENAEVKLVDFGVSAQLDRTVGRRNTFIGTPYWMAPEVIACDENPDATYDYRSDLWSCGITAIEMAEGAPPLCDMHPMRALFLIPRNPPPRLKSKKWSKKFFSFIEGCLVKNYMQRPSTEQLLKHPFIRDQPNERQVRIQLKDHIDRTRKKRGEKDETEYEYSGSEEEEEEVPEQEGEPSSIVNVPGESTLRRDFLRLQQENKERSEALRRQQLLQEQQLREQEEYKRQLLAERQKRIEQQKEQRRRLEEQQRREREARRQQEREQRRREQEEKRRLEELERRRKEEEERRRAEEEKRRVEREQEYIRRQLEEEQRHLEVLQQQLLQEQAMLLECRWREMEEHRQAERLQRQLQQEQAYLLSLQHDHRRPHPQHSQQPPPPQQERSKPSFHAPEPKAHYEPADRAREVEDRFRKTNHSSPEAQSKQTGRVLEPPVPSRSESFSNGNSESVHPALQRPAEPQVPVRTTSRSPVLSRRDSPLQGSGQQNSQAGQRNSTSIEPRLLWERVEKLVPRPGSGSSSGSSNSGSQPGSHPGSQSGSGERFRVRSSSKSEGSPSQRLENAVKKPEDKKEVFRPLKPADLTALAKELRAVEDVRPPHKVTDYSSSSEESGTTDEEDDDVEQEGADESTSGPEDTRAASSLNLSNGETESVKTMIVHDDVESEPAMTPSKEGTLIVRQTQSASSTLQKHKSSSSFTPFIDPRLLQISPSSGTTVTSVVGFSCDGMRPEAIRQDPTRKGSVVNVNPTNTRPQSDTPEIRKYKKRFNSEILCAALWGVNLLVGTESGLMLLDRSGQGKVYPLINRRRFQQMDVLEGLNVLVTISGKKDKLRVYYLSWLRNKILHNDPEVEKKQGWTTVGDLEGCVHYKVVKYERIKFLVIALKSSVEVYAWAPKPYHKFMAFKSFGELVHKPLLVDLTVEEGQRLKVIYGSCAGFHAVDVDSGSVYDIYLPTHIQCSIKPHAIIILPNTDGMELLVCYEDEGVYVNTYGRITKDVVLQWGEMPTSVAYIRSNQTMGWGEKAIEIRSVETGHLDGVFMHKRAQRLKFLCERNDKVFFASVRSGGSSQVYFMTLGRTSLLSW
structure (smiles),measurement,setting,value
"CN1CC2CCC(C1)N2Cc1ccc(-c2cnc3[nH]cc(-c4cccc5[nH]ncc45)c3c2)cc1 [12e, 4-(5-(4-((3-Methyl-3,8-diazabicyclo[3.2.1]octan-8-yl)methyl)phenyl)-1H-pyrrolo[2,3-b]pyridin-3-yl)-1H-indazole]",inhibition of HGK activity,"HGK [1]; single concentration, cell-free",strongly inhibited HGK activity
same,neuroprotection in CPA survival assay,[2]; [13],highly neuroprotective
same,activity at MLK3,MLK3,little activity at MLK3
same,effect on TNFα release at 0.5 μM,"[3]; 0.5 μM, LPS-stimulated N9 microglia",did not inhibit TNFα release
same,effect on TNFα levels,[3]; LPS-stimulated N9 microglia,did not significantly decrease TNFα levels
same,inhibition of MLK1,MLK1,inability to inhibit MLK3 and MLK1
Nc1ncc(C(=O)NC2CN(C(=O)C3CC3)C2)c2ccc(-c3cccc(F)c3)nc12 [GNE-495],selectivity score (kinases with <20% activity remaining / total kinases assayed),"[4]; 1 μM, cell-free, calculated from published data, ref Ndubaku et al., 2015",0.01
same,rescue of CPA toxicity / neuroprotection,[5],neuroprotective
"OCCN1CCN(Cc2ccc(-c3cnc4[nH]cc(-c5cccc(Cl)c5)c4c3)cc2)CC1 [Prostetin/12k, 2-(4-(4-(3-(3-Chlorophenyl)-1H-pyrrolo[2,3-b]pyridin-5-yl)benzyl)piperazin-1-yl)ethan-1-ol]",Brain AUC,[6]; 10 mg/kg IP,11570 (±1655) μg/L•h
same,Brain mean Cmax,[6]; 10 mg/kg IP,1162 (±91.99) μg/kg
same,Brain AUC,[6]; 10 mg/kg OG,8429 (±1458) μg/L•h
same,Brain mean Cmax,[6]; 10 mg/kg OG,658.9 (±257.7) μg/kg
same,brain Cmax,"[6]; IP-injected animals, 10 mg/kg",1162 ng/g and 2.60 μM
same,Kp at 3 h,"[6]; ip, 10 mg/kg",3
same,Kp at 3 h,"[6]; oral, 10 mg/kg",3.3
same,Cmax,"[6]; ip, 10 mg/kg",454 ng/mL
same,Cmax,"[6]; po, 10 mg/kg",184 ng/mL
same,inhibition of JNK pathway components,JNK pathway; Fig. S2,effectively inhibit the same JNK pathway components as compound 1
same,IC50,HGK [1],0.3 nM
same,concentration at which maximum efficacy (Emax) was observed,[2]; [13],0.5 µM
same,EC50,"[2]; Homo sapiens, Neuron, 72 h, read-out: EC50 in motor neuron survival assay",100 nM
same,activity at MLK3,MLK3,slightly decreased inhibition of MLK3
same,concentrations that significantly attenuated TNFα release,[3]; LPS-stimulated N9 microglia,≥ 0.5 µM
same,EC50,[3],~470 nM
same,potency relative to compound 1 (fold less potent),[3]; suppression of TNFα release,~ 5 x
CS(=O)(=O)O.Cn1cc(C2=C(c3cn(CCCSC(=N)N)c4ccccc34)C(=O)NC2=O)c2ccccc21 [Ro-318220 mesylate],protection of CPA-treated motor neurons,[7],mildly protective
COc1cc(Nc2c(C#N)cnc3cc(OCCCN4CCN(C)CC4)c(OC)cc23)c(Cl)cc1Cl [bosutinib],protection of CPA-treated motor neurons,[7],mildly protective
"CN1CCN(Cc2ccc(-c3cnc4[nH]cc(-c5ccc6[nH]ccc6c5)c4c3)cc2)CC1 [compound 1, 3-(1H-Indol-5-yl)-5-(4-((4-methylpiperazin-1-yl)methyl)phenyl)-1H-pyrrolo[2,3-b]pyridine, reference compound]",effect on HIV-mediated microgliosis in the brain,[8]; IP 10 mg/kg twice a day for 28 days,attenuate Human Immunodeficiency Virus (HIV)-mediated microgliosis
same,tolerability over long-term dosing,[8],well-tolerated
same,Brain AUC,[6]; 10 mg/kg IP,1568 (±147.1) μg/L•h
same,Brain mean Cmax,[6]; 10 mg/kg IP,208.8 (±10.21) μg/kg
same,Brain AUC,[6]; 10 mg/kg OG,567.2 (±110.5) μg/L•h
same,Brain mean Cmax,[6]; 10 mg/kg OG,83.35 (±21.40) μg/kg
same,Kp at 3 h,"[6]; ip, 10 mg/kg",0.23
same,Kp at 3 h,"[6]; oral, 10 mg/kg",0.19
same,Cmax,"[6]; ip, 10 mg/kg",972 ng/mL
same,Cmax,"[6]; po, 10 mg/kg",476 ng/mL
same,JNK activation (phospho-JNK Thr183/Tyr185) compared to CPA alone,JNK pathway; [14],significantly decreased JNK activation
same,phosphorylation of MKK4 at Ser257,JNK pathway; [14],attenuated the phosphorylation
same,IC50,HGK [1],5.93 nM
same,maximum motor neuron survival compared to untreated controls,"[2]; CPA 33 μM, 72 h, CPA alone ~10%",102%
same,concentration at which maximum efficacy (Emax) was observed,[2]; [13],1 µM
same,inhibition of HGK activity,HGK [9],> 99%
same,selectivity score (kinases with <20% activity remaining / total kinases assayed),"[4]; similar conditions, based on data from ref Goodfellow et al. (2013)",0.36
same,bioavailability (%F) as measured in the plasma,[10],41
same,rescue of CPA toxicity / neuroprotection,[5],neuroprotective
same,IC50,MLK3,18.6 nM
same,EC50,[3],200 nM
Cc1ccc(NC(=O)c2ccc(CN3CCN(C)CC3)cc2)cc1Nc1nc(-c2cccnc2)cs1 [masitinib],effect on microgliosis and disease progression,SOD1^G93A mutant rats,attenuate microgliosis and slow disease progression
CCN(CC)CCNC(=O)c1c(C)[nH]c(/C=C2\C(=O)Nc3ccc(F)cc32)c1C [sunitinib],blood-brain barrier crossing,[11],does not readily cross the blood-brain barrier
same,protection of motor neurons from ER stress,[12],protect motor neurons from ER stress
